Source: ChEMBL document CHEMBL1129397, “Synthesis and biological activity of aromatic amino acid phosphoramidates of 5-fluoro-2'-deoxyuridine and 1-beta-arabinofuranosylcytosine: evidence of phosphoramidase activity” (J Med Chem, 1996)

How the values were obtained:
CCRF-CEM = experiment: In vitro cytotoxicity of compounds were determined on Inhibition of human leukemia cell line(CCRF-CEM).; format: functional, cell-based
Outline: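 CCRF-CEM cells, or a CEM-TK⁻ variant with less than 1% of wild-type thymidine kinase activity, were grown in RPMI 1640 with 20% heat-inactivated FBS, penicillin, streptomycin and 0.5% human IL-2. Cells were cultured with or without compound for 48 h at 37 °C in 5% CO2. Proliferation and viability were then counted by trypan blue dye exclusion.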

L1210 = experiment: In vitro cytotoxicity of compounds were determined on murine leukemia cell line (L1210).; format: functional, cell-based; conditions: Mus musculus
Outline: (§1)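 Cells were cultured with or without compound for 48 h at 37 °C in a 5% CO2–95% air atmosphere. Portions were then counted for proliferation and viability by trypan blue dye exclusion. IC50 was taken from the remaining viable cell number.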

Thymidylate synthase [1] = molecular target: T1, Thymidylate synthase (Mus musculus, UniProt P07607); experiment: Inhibition of cellular thymidylate synthase activity of mouse fibroblast (L929 TK-) in intact cells.; format: cell-based
T1 sequence (P07607 whole entry): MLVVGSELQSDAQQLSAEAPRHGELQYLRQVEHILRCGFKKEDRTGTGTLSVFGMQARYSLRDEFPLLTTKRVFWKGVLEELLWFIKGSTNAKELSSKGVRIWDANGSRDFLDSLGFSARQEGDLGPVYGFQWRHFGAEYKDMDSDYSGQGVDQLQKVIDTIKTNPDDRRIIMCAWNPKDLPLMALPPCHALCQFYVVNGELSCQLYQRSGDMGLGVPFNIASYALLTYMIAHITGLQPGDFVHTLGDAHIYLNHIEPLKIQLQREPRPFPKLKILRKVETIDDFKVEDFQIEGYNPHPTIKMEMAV

Thymidylate synthase [2] = molecular target: T1, Thymidylate synthase; experiment: Inhibition of cellular thymidylate synthase activity of mouse fibroblast (L929 TK-) in permeabilised cells; format: cell-based
Thymidylate synthase [3] = molecular target: T1, Thymidylate synthase; experiment: Inhibition of cellular thymidylate synthase activity of murine leukemia cell line (L1210) in intact cells.; format: cell-based
Thymidylate synthase [4] = molecular target: T1, Thymidylate synthase; experiment: Inhibition of cellular thymidylate synthase activity of murine leukemia cell line (L1210) in permeabilised cells.; format: cell-based
CEM-TK(-) (Homo sapiens) = experiment: In vitro cytotoxicity of compounds were determined on human leukemia cells (CEM-TK-).
L929 TK- (Mus musculus) = experiment: In vitro cytotoxicity of compounds were determined on murine fibroblast cell line (L929 TK-) in.
L929 = experiment: In vitro cytotoxicity of compounds were determined on mouse fibroblast (L929 TK-).; format: functional, cell-based; outline: as §1
CEM-TK(-) = experiment: In vitro cytotoxicity of compounds were determined on Inhibition of human leukemia cell line (CEM-TK)
Thymidylate synthase [5] = molecular target: T1, Thymidylate synthase; experiment: Inhibition of cellular thymidylate synthase activity of mouse fibroblast (L929 TK-) in permeabilised cells.; format: cell-based
Outline: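 L929 TK⁻ cells were permeabilized with high-molecular-weight dextran sulfate. Intracellular thymidylate synthase activity was then measured in situ by tritium release, and IC50 values were determined.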

| SMILES | IC50 (CCRF-CEM) | IC50 (L1210) | IC50 (Thymidylate synthase [1]) | IC50 (Thymidylate synthase [2]) | IC50 (Thymidylate synthase [3]) | IC50 (Thymidylate synthase [4]) | IC50 (CEM-TK(-) (Homo sapiens)) | IC50 (L929 TK- (Mus musculus)) | IC50 (L929) | IC50 (CEM-TK(-)) | IC50 (Thymidylate synthase [5]) |
| --- | --- | --- | --- | --- | --- | --- | --- | --- | --- | --- | --- |
| COC(=O)[C@@H](NP(=O)(O)OC[C@H]1O[C@@H](n2cc(F)c(=O)[nH]c2=O)C[C@@H]1O)C1C=Nc2ccccc21 (some centres undefined) | 0.32 µM | 0.4 µM | 0.67 µM | > 1000 µM | 12 µM | 2.3 µM | 58.1 µM | 240 µM | – | – | – |
| Nc1ccn([C@@H]2O[C@H](COP(=O)(O)O)[C@@H](O)[C@H]2O)c(=O)n1 | 0.1 µM | – | – | – | – | – | – | – | – | – | – |
| COC(=O)[C@H](Cc1ccccc1)NP(=O)(O)OCC1OC(n2cc(F)c(=O)[nH]c2=O)CC1O (some centres undefined) | 0.32 µM | 0.41 µM | > 1000 µM | 1.1 µM | 21 µM | 5 µM | – | – | 200 µM | 86.5 µM | – |
| O=c1[nH]c(=O)n([C@H]2C[C@H](O)[C@@H](COP(=O)(O)O)O2)cc1F [5-FLUORODEOXYURIDYLATE] | 0.0055 µM | 0.015 µM | – | – | – | – | – | – | 6.8 µM | – | – |
| Nc1ccn([C@@H]2O[C@H](CO)[C@@H](O)[C@@H]2O)c(=O)n1 [CYTARABINE] | 0.09 µM | – | – | – | – | – | – | – | – | – | – |
| O=c1[nH]c(=O)n([C@H]2C[C@H](O)[C@@H](CO)O2)cc1F [FLOXURIDINE] | 0.002 µM | 0.012 µM | 7.3 µM | – | 0.043 µM | 59 µM | – | – | 7.7 µM | 66.3 µM | 11 µM |
